Test results published in ChEMBL document CHEMBL4368906 (J Med Chem, 2019).
Bridge positions count the residues as written; N and C are the ends. Square brackets hold non-standard residues; d marks the D form. Peptide text beside a SMILES is read from it. NMeW = CN[C@@H](Cc1c[nH]c2ccccc12)C(=O)O; NMeY = CN[C@@H](Cc1ccc(O)cc1)C(=O)O; NMeF = CN[C@@H](Cc1ccccc1)C(=O)O; NMeK = CN[C@@H](CCCCN)C(=O)O; NMeC = CN[C@@H](CS)C(=O)O

What was measured:
[1] = target: T1, Urotensin-2 receptor (Rattus norvegicus, UniProt P49684); assay: Agonist activity at urotensin 2 receptor in Sprague-Dawley rat thoracic aortic ring assessed as induction of contraction relative to KCl-induced contraction
T1 sequence (P49684 whole entry): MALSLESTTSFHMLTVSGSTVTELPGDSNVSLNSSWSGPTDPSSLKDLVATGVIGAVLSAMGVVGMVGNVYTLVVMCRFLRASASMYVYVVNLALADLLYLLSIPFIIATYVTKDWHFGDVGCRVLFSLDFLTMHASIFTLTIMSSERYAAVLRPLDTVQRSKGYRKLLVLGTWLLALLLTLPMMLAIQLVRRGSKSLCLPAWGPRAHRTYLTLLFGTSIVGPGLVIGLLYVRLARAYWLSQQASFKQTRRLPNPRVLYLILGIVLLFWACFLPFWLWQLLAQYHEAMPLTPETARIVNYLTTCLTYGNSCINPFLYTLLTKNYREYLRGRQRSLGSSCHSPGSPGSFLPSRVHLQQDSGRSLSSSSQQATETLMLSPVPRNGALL
How it was run: (§1)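 Male Sprague-Dawley rats, 250-300 g. Aortic rings were held in a 5-mL organ bath of oxygenated Krebs-Henseleit buffer. Each vessel was first challenged with KCl, 40 mM final in the bath. Peptides were added cumulatively from 10−11 to 10−5 M. Each contraction was taken as a percentage of the KCl response, divided by the response to hU-II (10−7 M).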

[2] = target: T2, Urotensin-2 receptor (Homo sapiens, UniProt Q9UKP6); assay: Displacement of [125I]-URP or human [125I[-urotensin-2 from human urotensin 2 receptor expressed in HEK293 or CHOK1 cells after 2 hrs by gamma-counting assay; type: cell-based
T2 sequence (Q9UKP6 whole entry): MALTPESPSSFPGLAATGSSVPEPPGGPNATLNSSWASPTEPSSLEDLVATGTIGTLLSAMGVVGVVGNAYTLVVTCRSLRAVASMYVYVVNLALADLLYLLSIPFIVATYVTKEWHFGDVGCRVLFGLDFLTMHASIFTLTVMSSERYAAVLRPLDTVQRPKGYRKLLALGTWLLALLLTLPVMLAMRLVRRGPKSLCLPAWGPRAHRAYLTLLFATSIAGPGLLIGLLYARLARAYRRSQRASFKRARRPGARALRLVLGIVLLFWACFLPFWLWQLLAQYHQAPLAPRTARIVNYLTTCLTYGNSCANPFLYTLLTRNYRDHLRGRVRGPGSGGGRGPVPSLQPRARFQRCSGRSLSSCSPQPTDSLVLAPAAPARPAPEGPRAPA

[3] = target: T3, Urotensin-2 receptor (Rattus norvegicus) (UniProt P49684); assay: Agonist activity at urotensin 2 receptor in Sprague-Dawley rat thoracic aortic ring assessed as induction of contraction relative to urotensin-2; how it was run: as §1
T3 sequence (whole entry): T1 sequence (P49684 whole entry)

[4] = target: T2, Urotensin-2 receptor; assay: Agonist activity at urotensin 2 receptor (unknown origin) expressed in HEK293 cells co-expressing Gq-polycistronic BRET biosensor assessed as induction of Gq activation measured for 5 mins by luminescence detection based BRET assay; type: cell-based
[5] = target: T3, Urotensin-2 receptor (Rattus norvegicus); assay: Agonist activity at urotensin 2 receptor in Sprague-Dawley rat thoracic aortic ring assessed as induction of contraction at 10 uM relative to KCl-induced contraction; how it was run: as §1

Row | SMILES | EC50 [1] | Ki [2] | Emax [3] | EC50 [4] | Activity [5]
1 | CC(C)[C@H](NC(=O)[C@@H]1CSSC[C@H](N(C)C(=O)[C@H](C)N)C(=O)N[C@@H](Cc2ccccc2)C(=O)N[C@@H](Cc2c[nH]c3ccccc23)C(=O)N[C@@H](CCCCN)C(=O)N[C@@H](Cc2ccc(O)cc2)C(=O)N1)C(=O)O | 4.9 nM | 1.74 nM | 110% | – | –
2 | CC(C)[C@H](NC(=O)[C@@H]1CSSC[C@H](NC(=O)[C@H](CC(=O)O)NC(=O)[C@@H]2CCCN2C(=O)[C@@H](NC(=O)[C@@H](N)CCC(=O)O)[C@@H](C)O)C(=O)N(C)[C@@H](Cc2ccccc2)C(=O)N[C@@H](Cc2c[nH]c3ccccc23)C(=O)N[C@@H](CCCCN)C(=O)N[C@@H](Cc2ccc(O)cc2)C(=O)N1)C(=O)O | 200 nM | 813 nM | 96% | 22.4 nM | –
3 | CC(C)[C@H](NC(=O)[C@@H]1CSSC[C@H](NC(=O)[C@H](C)N)C(=O)N[C@@H](Cc2ccccc2)C(=O)N[C@@H](Cc2c[nH]c3ccccc23)C(=O)N[C@@H](CCCCN)C(=O)N[C@@H](Cc2ccc(O)cc2)C(=O)N1)C(=O)O | 7.76 nM | 6.31 nM | 116% | 2.69 nM | –
4 | CC(C)[C@H](NC(=O)[C@@H]1CSSC[C@H](NC(=O)[C@@H](N)CC(=O)O)C(=O)N[C@@H](Cc2ccccc2)C(=O)N[C@@H](Cc2c[nH]c3ccccc23)C(=O)N[C@@H](CCCCN)C(=O)N(C)[C@@H](Cc2ccc(O)cc2)C(=O)N1)C(=O)O (H-DCFWK[NMeY]CV-OH; disulfide 2-7) | – | > 10000 nM | – | – | 44%
5 | CC(C)[C@H](NC(=O)[C@@H]1CSSC[C@H](NC(=O)[C@@H](N)CC(=O)O)C(=O)N(C)[C@@H](Cc2ccccc2)C(=O)N[C@@H](Cc2c[nH]c3ccccc23)C(=O)N[C@@H](CCCCN)C(=O)N[C@@H](Cc2ccc(O)cc2)C(=O)N1)C(=O)O (H-DC[NMeF]WKYCV-OH; disulfide 2-7) | 537 nM | 229 nM | 98% | 18.6 nM | –
6 | CC(C)[C@H](NC(=O)[C@@H]1CSSC[C@H](NC(=O)[C@H](C)N)C(=O)N[C@@H](Cc2ccccc2)C(=O)N[C@@H](Cc2c[nH]c3ccccc23)C(=O)N(C)[C@@H](CCCCN)C(=O)N[C@@H](Cc2ccc(O)cc2)C(=O)N1)C(=O)O | – | 1510 nM | – | – | 22%
7 | CC(C)[C@H](NC(=O)[C@@H]1CSSC[C@H](N(C)C(=O)[C@@H](N)CC(=O)O)C(=O)N[C@@H](Cc2ccccc2)C(=O)N[C@@H](Cc2c[nH]c3ccccc23)C(=O)N[C@@H](CCCCN)C(=O)N[C@@H](Cc2ccc(O)cc2)C(=O)N1)C(=O)O (H-D[NMeC]FWKYCV-OH; disulfide 2-7) | 4.47 nM | 2.95 nM | 101% | – | –
8 | CC(C)[C@H](NC(=O)[C@@H]1CSSC[C@H](NC(=O)[C@H](C)N)C(=O)N[C@@H](Cc2ccccc2)C(=O)N[C@@H](Cc2c[nH]c3ccccc23)C(=O)N[C@@H](CCCCN)C(=O)N[C@@H](Cc2ccc(O)cc2)C(=O)N1C)C(=O)O | 9.55 nM | 3.55 nM | 44% | 5.25 nM | –
9 | CC(C)[C@H](NC(=O)[C@@H]1CSSC[C@H](NC(=O)[C@H](C)N)C(=O)N[C@@H](Cc2ccccc2)C(=O)N(C)[C@@H](Cc2c[nH]c3ccccc23)C(=O)N[C@@H](CCCCN)C(=O)N[C@@H](Cc2ccc(O)cc2)C(=O)N1)C(=O)O | 83.2 nM | 2.19 nM | 35% | 13.8 nM | –
10 | CC(C)[C@H](NC(=O)[C@@H]1CSSC[C@H](NC(=O)[C@@H](N)CC(=O)O)C(=O)N[C@@H](Cc2ccccc2)C(=O)N(C)[C@@H](Cc2c[nH]c3ccccc23)C(=O)N[C@@H](CCCCN)C(=O)N[C@@H](Cc2ccc(O)cc2)C(=O)N1)C(=O)O (H-DCF[NMeW]KYCV-OH; disulfide 2-7) | 3.39 nM | 1.74 nM | 105% | 3.63 nM | –
11 | CC(C)[C@H](NC(=O)[C@@H]1CSSC[C@H](NC(=O)[C@H](CC(=O)O)NC(=O)[C@@H]2CCCN2C(=O)[C@@H](NC(=O)[C@@H](N)CCC(=O)O)[C@@H](C)O)C(=O)N[C@@H](Cc2ccccc2)C(=O)N[C@@H](Cc2c[nH]c3ccccc23)C(=O)N[C@@H](CCCCN)C(=O)N[C@@H](Cc2ccc(O)cc2)C(=O)N1)C(=O)O [UROTENSIN-II] | 3.02 nM | – | – | – | –
12 | CC(C)[C@H](NC(=O)[C@@H]1CSSC[C@H](NC(=O)[C@H](CC(=O)O)NC(=O)[C@@H]2CCCN2C(=O)[C@@H](NC(=O)[C@@H](N)CCC(=O)O)[C@@H](C)O)C(=O)N[C@@H](Cc2ccccc2)C(=O)N(C)[C@@H](Cc2c[nH]c3ccccc23)C(=O)N[C@@H](CCCCN)C(=O)N[C@@H](Cc2ccc(O)cc2)C(=O)N1)C(=O)O | 5.75 nM | 20.4 nM | 97% | 5.62 nM | –
13 | CC(C)[C@H](NC(=O)[C@@H]1CSSC[C@H](NC(=O)[C@@H](N)CC(=O)O)C(=O)N[C@@H](Cc2ccccc2)C(=O)N[C@@H](Cc2c[nH]c3ccccc23)C(=O)N[C@@H](CCCCN)C(=O)N[C@@H](Cc2ccc(O)cc2)C(=O)N1)C(=O)O (H-DCFWKYCV-OH; disulfide 2-7) | 5.25 nM | 4.57 nM | – | 1.86 nM | –
14 | CC(C)[C@H](NC(=O)[C@@H]1CSSC[C@H](N(C)C(=O)[C@H](CC(=O)O)NC(=O)[C@@H]2CCCN2C(=O)[C@@H](NC(=O)[C@@H](N)CCC(=O)O)[C@@H](C)O)C(=O)N[C@@H](Cc2ccccc2)C(=O)N[C@@H](Cc2c[nH]c3ccccc23)C(=O)N[C@@H](CCCCN)C(=O)N[C@@H](Cc2ccc(O)cc2)C(=O)N1)C(=O)O | 9.77 nM | 49 nM | 112% | – | –
15 | CC(C)[C@H](NC(=O)[C@@H]1CSSC[C@H](NC(=O)[C@H](CC(=O)O)NC(=O)[C@@H]2CCCN2C(=O)[C@@H](NC(=O)[C@@H](N)CCC(=O)O)[C@@H](C)O)C(=O)N[C@@H](Cc2ccccc2)C(=O)N[C@@H](Cc2c[nH]c3ccccc23)C(=O)N(C)[C@@H](CCCCN)C(=O)N[C@@H](Cc2ccc(O)cc2)C(=O)N1)C(=O)O | – | 2090 nM | – | – | 72%
16 | CC(C)[C@H](NC(=O)[C@@H]1CSSC[C@H](NC(=O)[C@@H](N)CC(=O)O)C(=O)N[C@@H](Cc2ccccc2)C(=O)N[C@@H](Cc2c[nH]c3ccccc23)C(=O)N(C)[C@@H](CCCCN)C(=O)N[C@@H](Cc2ccc(O)cc2)C(=O)N1)C(=O)O (H-DCFW[NMeK]YCV-OH; disulfide 2-7) | – | > 10000 nM | – | – | 42%
17 | CC(C)[C@H](NC(=O)[C@@H]1CSSC[C@H](NC(=O)[C@H](C)N)C(=O)N(C)[C@@H](Cc2ccccc2)C(=O)N[C@@H](Cc2c[nH]c3ccccc23)C(=O)N[C@@H](CCCCN)C(=O)N[C@@H](Cc2ccc(O)cc2)C(=O)N1)C(=O)O | – | 245 nM | – | 105 nM | 51%
18 | CC(C)[C@H](NC(=O)[C@@H]1CSSC[C@H](NC(=O)[C@H](C)N)C(=O)N[C@@H](Cc2ccccc2)C(=O)N[C@@H](Cc2c[nH]c3ccccc23)C(=O)N[C@@H](CCCCN)C(=O)N(C)[C@@H](Cc2ccc(O)cc2)C(=O)N1)C(=O)O | – | 5370 nM | – | – | 16%
19 | CC(C)[C@H](NC(=O)[C@@H]1CSSC[C@H](NC(=O)[C@H](CC(=O)O)NC(=O)[C@@H]2CCCN2C(=O)[C@@H](NC(=O)[C@@H](N)CCC(=O)O)[C@@H](C)O)C(=O)N[C@@H](Cc2ccccc2)C(=O)N[C@@H](Cc2c[nH]c3ccccc23)C(=O)N[C@@H](CCCCN)C(=O)N[C@@H](Cc2ccc(O)cc2)C(=O)N1C)C(=O)O | 24.5 nM | 22.9 nM | 105% | 2.69 nM | –
20 | CC(C)[C@H](NC(=O)[C@@H]1CSSC[C@H](NC(=O)[C@@H](N)CC(=O)O)C(=O)N[C@@H](Cc2ccccc2)C(=O)N[C@@H](Cc2c[nH]c3ccccc23)C(=O)N[C@@H](CCCCN)C(=O)N[C@@H](Cc2ccc(O)cc2)C(=O)N1C)C(=O)O (H-DCFWKY[NMeC]V-OH; disulfide 2-7) | 5.25 nM | 3.55 nM | 95% | 4.68 nM | –
21 | CC(C)[C@H](NC(=O)[C@@H]1CSSC[C@H](NC(=O)[C@H](CC(=O)O)NC(=O)[C@@H]2CCCN2C(=O)[C@@H](NC(=O)[C@@H](N)CCC(=O)O)[C@@H](C)O)C(=O)N[C@@H](Cc2ccccc2)C(=O)N[C@@H](Cc2c[nH]c3ccccc23)C(=O)N[C@@H](CCCCN)C(=O)N(C)[C@@H](Cc2ccc(O)cc2)C(=O)N1)C(=O)O | – | 2140 nM | – | – | 71%
